# Reference: ChEMBL document CHEMBL4257576, “4-Iminooxazolidin-2-one as a Bioisostere of the Cyanohydrin Moiety: Inhibitors of Enterovirus 71 3C Protease” (J Med Chem, 2018)
# System: not listed separately
# Experiment: Half life in human plasma by HPLC analysis
# Type: ADME, cell-free
# Conditions: not given
# Outline: (§1)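 Compound was incubated in human or mouse plasma and its remaining level followed over time to obtain t1/2. Each point is n = 3 with standard deviation bars.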
row,Structure (SMILES),half-life
1,Cc1cc(C(=O)N[C@@H](Cc2ccc(F)cc2)C(=O)N[C@@H](C[C@@H]2CCCNC2=O)[C@H]2OC(=O)N(C(C)C)C2=N)no1,> 2 h

# System: not listed separately
# Experiment: Half life in ICR (CD-1) mouse plasma by HPLC analysis
# Type: ADME, cell-free
# Conditions: not given
# Outline: as §1
row,Structure (SMILES),half-life
1,Cc1cc(C(=O)N[C@@H](Cc2ccc(F)cc2)C(=O)N[C@@H](C[C@@H]2CCCNC2=O)[C@H](C#N)OC(=O)NC(C)C)no1,0.517 h
2,CCN(C)C(=O)O[C@@H](C#N)[C@H](C[C@@H]1CCCNC1=O)NC(=O)[C@H](Cc1ccc(F)cc1)NC(=O)c1cc(C)on1,> 2 h
3,CCCNC(=O)O[C@@H](C#N)[C@H](C[C@@H]1CCCNC1=O)NC(=O)[C@H](Cc1ccc(F)cc1)NC(=O)c1cc(C)on1,0.2 h
4,Cc1cc(C(=O)N[C@@H](Cc2ccc(F)cc2)C(=O)N[C@@H](C[C@@H]2CCCNC2=O)[C@H]2OC(=O)N(C(C)C)C2=N)no1,> 2 h

# System: not listed separately
# Experiment: Half life in human liver microsomes at 1 mg/ml in presence of NADPH regenerating system by HPLC analysis
# Type: ADME, microsome
# Conditions: not given
# Outline: (§2)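 Human and mouse liver microsomes at 1.0 mg/mL. Compound disappearance was tracked over time to give half-life and intrinsic clearance (Clint, µL/min/mg). Data are the mean of triplicates with SD (n = 3).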
row,Structure (SMILES),half-life
1,Cc1cc(C(=O)N[C@@H](Cc2ccc(F)cc2)C(=O)N[C@@H](C[C@@H]2CCCNC2=O)[C@H]2OC(=O)N(C(C)C)C2=N)no1,1.27 h

# System: not listed separately
# Experiment: Half life in mouse liver microsomes at 1 mg/ml in presence of NADPH regenerating system by HPLC analysis
# Type: ADME, microsome
# Conditions: not given
# Outline: as §2
row,Structure (SMILES),half-life
1,Cc1cc(C(=O)N[C@@H](Cc2ccc(F)cc2)C(=O)N[C@@H](C[C@@H]2CCCNC2=O)[C@H]2OC(=O)N(C(C)C)C2=N)no1,1.23 h

# System: not listed separately
# Experiment: Intrinsic clearance in human liver microsomes at 1 mg/ml in presence of NADPH regenerating system by HPLC analysis
# Type: ADME, microsome
# Conditions: read-out: CLH
# Outline: as §2
row,Structure (SMILES),microsomal CLint
1,Cc1cc(C(=O)N[C@@H](Cc2ccc(F)cc2)C(=O)N[C@@H](C[C@@H]2CCCNC2=O)[C@H]2OC(=O)N(C(C)C)C2=N)no1,9 µL/min/mg

# System: not listed separately
# Experiment: Intrinsic clearance in mouse liver microsomes at 1 mg/ml in presence of NADPH regenerating system by HPLC analysis
# Type: ADME, microsome
# Conditions: read-out: CLH
# Outline: as §2
row,Structure (SMILES),microsomal CLint
1,Cc1cc(C(=O)N[C@@H](Cc2ccc(F)cc2)C(=O)N[C@@H](C[C@@H]2CCCNC2=O)[C@H]2OC(=O)N(C(C)C)C2=N)no1,9 µL/min/mg

# System: not listed separately
# Experiment: Drug metabolism in PBS buffer at pH 7.4
# Type: physicochemical
# Conditions: not given
row,Structure (SMILES),Drug metabolism
1,Cc1cc(C(=O)N[C@@H](Cc2ccc(F)cc2)C(=O)N[C@@H](C[C@@H]2CCCNC2=O)[C@H](C#N)OC(=O)NC(C)C)no1,Metabolite_Detected
2,CCN(C)C(=O)O[C@@H](C#N)[C@H](C[C@@H]1CCCNC1=O)NC(=O)[C@H](Cc1ccc(F)cc1)NC(=O)c1cc(C)on1,Metabolite_Notdetected
3,CCCNC(=O)O[C@@H](C#N)[C@H](C[C@@H]1CCCNC1=O)NC(=O)[C@H](Cc1ccc(F)cc1)NC(=O)c1cc(C)on1,Metabolite_Detected

# System: not listed separately
# Experiment: Drug metabolism in ICR (CD-1) mouse plasma by UPLC/Q-TOF-MS analysis
# Type: ADME, cell-free
# Conditions: not given
# Outline: (§3)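 Compound was incubated with mouse plasma for 60 min. LC/MS followed loss of the parent peak and appearance of a product peak by retention time, and the product was characterized by tandem MS.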
row,Structure (SMILES),Drug metabolism
1,Cc1cc(C(=O)N[C@@H](Cc2ccc(F)cc2)C(=O)N[C@@H](C[C@@H]2CCCNC2=O)[C@H](C#N)OC(=O)NC(C)C)no1,Metabolite_Detected
2,CCCNC(=O)O[C@@H](C#N)[C@H](C[C@@H]1CCCNC1=O)NC(=O)[C@H](Cc1ccc(F)cc1)NC(=O)c1cc(C)on1,Metabolite_Detected

# Target: Genome polyprotein (Enterovirus A71, UniProt A0A1D8D5K2)
# Sequence (A0A1D8D5K2 whole entry): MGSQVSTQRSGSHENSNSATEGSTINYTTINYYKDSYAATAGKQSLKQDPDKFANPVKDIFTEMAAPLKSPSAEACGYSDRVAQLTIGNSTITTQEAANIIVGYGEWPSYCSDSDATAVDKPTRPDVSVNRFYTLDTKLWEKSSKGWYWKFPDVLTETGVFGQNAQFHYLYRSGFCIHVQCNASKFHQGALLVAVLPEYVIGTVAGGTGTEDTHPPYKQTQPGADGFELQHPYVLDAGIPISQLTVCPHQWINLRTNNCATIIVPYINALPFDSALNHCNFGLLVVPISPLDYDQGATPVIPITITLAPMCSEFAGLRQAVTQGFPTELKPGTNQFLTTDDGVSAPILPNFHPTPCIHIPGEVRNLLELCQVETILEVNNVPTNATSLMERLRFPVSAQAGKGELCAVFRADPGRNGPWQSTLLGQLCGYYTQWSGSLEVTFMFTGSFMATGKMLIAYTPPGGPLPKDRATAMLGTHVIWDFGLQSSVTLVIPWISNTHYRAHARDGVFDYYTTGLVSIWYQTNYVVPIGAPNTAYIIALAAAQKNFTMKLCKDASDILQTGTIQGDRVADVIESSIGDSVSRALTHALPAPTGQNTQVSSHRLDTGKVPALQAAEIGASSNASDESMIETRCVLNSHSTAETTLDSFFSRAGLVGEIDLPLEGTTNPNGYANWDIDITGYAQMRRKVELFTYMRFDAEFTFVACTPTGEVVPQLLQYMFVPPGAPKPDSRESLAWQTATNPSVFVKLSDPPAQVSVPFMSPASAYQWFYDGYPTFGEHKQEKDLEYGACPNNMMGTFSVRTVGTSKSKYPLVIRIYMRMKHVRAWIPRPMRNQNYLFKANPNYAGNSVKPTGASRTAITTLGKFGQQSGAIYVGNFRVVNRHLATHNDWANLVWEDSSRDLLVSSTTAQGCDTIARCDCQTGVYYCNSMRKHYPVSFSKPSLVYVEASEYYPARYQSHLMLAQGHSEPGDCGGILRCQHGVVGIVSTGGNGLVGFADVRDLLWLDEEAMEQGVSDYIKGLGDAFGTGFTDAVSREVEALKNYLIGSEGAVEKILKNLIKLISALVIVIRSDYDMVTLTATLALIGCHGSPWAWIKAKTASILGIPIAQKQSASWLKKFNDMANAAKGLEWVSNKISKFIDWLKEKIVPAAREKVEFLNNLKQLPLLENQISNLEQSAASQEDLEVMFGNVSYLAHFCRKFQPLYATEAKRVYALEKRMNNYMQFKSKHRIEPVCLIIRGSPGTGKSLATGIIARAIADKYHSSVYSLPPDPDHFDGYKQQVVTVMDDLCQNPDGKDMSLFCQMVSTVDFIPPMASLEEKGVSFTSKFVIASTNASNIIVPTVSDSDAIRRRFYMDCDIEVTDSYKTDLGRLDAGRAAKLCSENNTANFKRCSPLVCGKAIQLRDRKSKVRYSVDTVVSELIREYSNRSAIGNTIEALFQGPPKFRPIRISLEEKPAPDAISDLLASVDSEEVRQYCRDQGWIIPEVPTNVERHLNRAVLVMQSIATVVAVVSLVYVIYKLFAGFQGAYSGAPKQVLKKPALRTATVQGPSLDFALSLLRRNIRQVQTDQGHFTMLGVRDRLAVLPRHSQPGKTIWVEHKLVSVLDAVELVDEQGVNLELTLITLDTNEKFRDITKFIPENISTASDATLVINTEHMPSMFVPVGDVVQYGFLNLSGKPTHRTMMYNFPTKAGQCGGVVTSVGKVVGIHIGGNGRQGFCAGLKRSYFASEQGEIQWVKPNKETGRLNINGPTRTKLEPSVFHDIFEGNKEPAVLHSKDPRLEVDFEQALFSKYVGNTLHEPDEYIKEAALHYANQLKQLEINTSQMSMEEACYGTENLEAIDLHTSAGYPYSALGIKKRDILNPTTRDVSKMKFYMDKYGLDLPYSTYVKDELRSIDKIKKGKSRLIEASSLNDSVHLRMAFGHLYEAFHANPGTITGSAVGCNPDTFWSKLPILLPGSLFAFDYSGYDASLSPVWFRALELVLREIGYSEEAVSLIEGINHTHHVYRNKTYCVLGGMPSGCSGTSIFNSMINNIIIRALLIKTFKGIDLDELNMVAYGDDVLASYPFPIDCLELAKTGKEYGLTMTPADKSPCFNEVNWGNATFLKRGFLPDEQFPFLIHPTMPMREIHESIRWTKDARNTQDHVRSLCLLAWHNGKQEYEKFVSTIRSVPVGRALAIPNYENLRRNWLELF
# Experiment: Inhibition of EV71 3C protease expressed in Escherichia coli BL21(DE3) using NMA-IEALFQGPPK(DNP)FR as substrate preincubated for 0.5 hrs followed by substrate addition by fluorescence assay
# Conditions: not given
# Outline: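 Values reported as Ki (µM), each the mean of three independent experiments with SEM (n=3).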
row,Structure (SMILES),Ki
1,Cc1cc(C(=O)N[C@@H](Cc2ccc(F)cc2)C(=O)N[C@@H](C[C@@H]2CCCNC2=O)[C@H](C#N)OC(=O)NC(C)C)no1,36 nM
2,CCCNC(=O)O[C@@H](C#N)[C@H](C[C@@H]1CCCNC1=O)NC(=O)[C@H](Cc1ccc(F)cc1)NC(=O)c1cc(C)on1,85 nM
3,Cc1cc(C(=O)N[C@@H](Cc2ccc(F)cc2)C(=O)N[C@@H](C[C@@H]2CCCNC2=O)[C@H]2OC(=O)N(C(C)C)C2=N)no1,33 nM

# System: Enterovirus A71
# Experiment: Antiviral activity against Enterovirus A71 infected in human RD cells receiving pEV71-Luc subgenomic replicon stocks from HEK-293T cells
# Type: functional, organism-based
# Conditions: Enterovirus A
# Outline: (§4)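 Values (EC50, CC50) are the average of three independent experiments, with SEM (n = 3).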
row,Structure (SMILES),EC50
1,Cc1cc(C(=O)N[C@@H](Cc2ccc(F)cc2)C(=O)N[C@@H](C[C@@H]2CCCNC2=O)[C@H](C#N)OC(=O)NC(C)C)no1,650 nM
2,CCN(C)C(=O)O[C@@H](C#N)[C@H](C[C@@H]1CCCNC1=O)NC(=O)[C@H](Cc1ccc(F)cc1)NC(=O)c1cc(C)on1,> 100000 nM
3,CCCNC(=O)O[C@@H](C#N)[C@H](C[C@@H]1CCCNC1=O)NC(=O)[C@H](Cc1ccc(F)cc1)NC(=O)c1cc(C)on1,160 nM
4,Cc1cc(C(=O)N[C@@H](Cc2ccc(F)cc2)C(=O)N[C@@H](C[C@@H]2CCCNC2=O)[C@H]2OC(=O)N(C(C)C)C2=N)no1,100 nM

# System: not listed separately
# Experiment: Retention time of compound in ICR (CD-1) mouse plasma by UPLC/Q-TOF-MS analysis
# Type: ADME, cell-free
# Conditions: not given
# Outline: as §3
row,Structure (SMILES),Retention_time
1,Cc1cc(C(=O)N[C@@H](Cc2ccc(F)cc2)C(=O)N[C@@H](C[C@@H]2CCCNC2=O)[C@H](C#N)OC(=O)NC(C)C)no1,6.41 min

# System: not listed separately
# Experiment: Cytotoxicity in human RD cells assessed as reduction in cell viability incubated for 24 hrs by WST1 assay
# Type: cell-based
# Conditions: not given
# Outline: as §4
row,Structure (SMILES),CC50 at 24 h
1,Cc1cc(C(=O)N[C@@H](Cc2ccc(F)cc2)C(=O)N[C@@H](C[C@@H]2CCCNC2=O)[C@H](C#N)OC(=O)NC(C)C)no1,> 100000 nM
2,CCN(C)C(=O)O[C@@H](C#N)[C@H](C[C@@H]1CCCNC1=O)NC(=O)[C@H](Cc1ccc(F)cc1)NC(=O)c1cc(C)on1,> 100000 nM
3,CCCNC(=O)O[C@@H](C#N)[C@H](C[C@@H]1CCCNC1=O)NC(=O)[C@H](Cc1ccc(F)cc1)NC(=O)c1cc(C)on1,> 100000 nM
4,Cc1cc(C(=O)N[C@@H](Cc2ccc(F)cc2)C(=O)N[C@@H](C[C@@H]2CCCNC2=O)[C@H]2OC(=O)N(C(C)C)C2=N)no1,> 100000 nM
